Consider four compounds from article PMC7590959 (Journal of medicinal chemistry, 2020).

Series [1] can be described thus: Plasma PK after IV administration in mice. Conditions: CD-1, mouse, 50 mg/kg. The format is in vivo. The method in brief:
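CD-1 mice in groups of 24 received 50 mg/kg IV with parallel sampling. Blood was taken by cardiac puncture under isoflurane into lithium heparin or K2EDTA tubes and kept on ice. Tubes were spun at 2500 × g for 15 min at 4 °C within 1 h, and plasma was stored at −70 °C. Samples were acetonitrile-precipitated and run by HPLC-MS/MS against a spiked-plasma calibration curve with internal standard. Parameters were derived by noncompartmental analysis.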

Another series deals with OXA-24 (Acinetobacter baumannii, UniProt Q8RLA6). Description: β-Lactamase hydrolysis, OXA-24. The format is biochemical. Conditions: OXA-24, 200 nM enzyme, 100 μM 1.
Series [2] concerns primary human hepatocytes. Description: Toxicity against primary human hepatocytes. In kind it is cell-based. Conditions: maximum concentration 100 μM, 72 h incubation.
Series [3] deals with seven other tested ion channels. Description: Other ion channels. Conditions: 30 μM. In kind it is binding.
The subject of a further series is eight CYP enzymes. Description: CYP inhibition. Conditions: 30 μM. In kind it is in vitro ADME.
A further series concerns the target OXA-23 (Acinetobacter baumannii, UniProt Q9L4P2). Description: β-Lactamase hydrolysis, OXA-23. The format is biochemical. The settings on record: OXA-23, 200 nM enzyme, 100 μM 1.
The next series concerns the target PDC-3 (Pseudomonas aeruginosa, UniProt P24735, T105A). Description: β-Lactamase hydrolysis, PDC-3. In kind it is biochemical, P. aeruginosa.
The next series concerns the target KPC-2 (Klebsiella pneumoniae, UniProt Q9F663). As to the kind of experiment: β-Lactamase hydrolysis, KPC-2. In kind it is biochemical. The settings on record: KPC-2, 200 nM enzyme, 100 μM 1.
The target of the next series is hERG (Homo sapiens, UniProt Q12809). Description: hERG binding. Conditions: 30 μM.
Sequence of hERG (Q12809 whole entry): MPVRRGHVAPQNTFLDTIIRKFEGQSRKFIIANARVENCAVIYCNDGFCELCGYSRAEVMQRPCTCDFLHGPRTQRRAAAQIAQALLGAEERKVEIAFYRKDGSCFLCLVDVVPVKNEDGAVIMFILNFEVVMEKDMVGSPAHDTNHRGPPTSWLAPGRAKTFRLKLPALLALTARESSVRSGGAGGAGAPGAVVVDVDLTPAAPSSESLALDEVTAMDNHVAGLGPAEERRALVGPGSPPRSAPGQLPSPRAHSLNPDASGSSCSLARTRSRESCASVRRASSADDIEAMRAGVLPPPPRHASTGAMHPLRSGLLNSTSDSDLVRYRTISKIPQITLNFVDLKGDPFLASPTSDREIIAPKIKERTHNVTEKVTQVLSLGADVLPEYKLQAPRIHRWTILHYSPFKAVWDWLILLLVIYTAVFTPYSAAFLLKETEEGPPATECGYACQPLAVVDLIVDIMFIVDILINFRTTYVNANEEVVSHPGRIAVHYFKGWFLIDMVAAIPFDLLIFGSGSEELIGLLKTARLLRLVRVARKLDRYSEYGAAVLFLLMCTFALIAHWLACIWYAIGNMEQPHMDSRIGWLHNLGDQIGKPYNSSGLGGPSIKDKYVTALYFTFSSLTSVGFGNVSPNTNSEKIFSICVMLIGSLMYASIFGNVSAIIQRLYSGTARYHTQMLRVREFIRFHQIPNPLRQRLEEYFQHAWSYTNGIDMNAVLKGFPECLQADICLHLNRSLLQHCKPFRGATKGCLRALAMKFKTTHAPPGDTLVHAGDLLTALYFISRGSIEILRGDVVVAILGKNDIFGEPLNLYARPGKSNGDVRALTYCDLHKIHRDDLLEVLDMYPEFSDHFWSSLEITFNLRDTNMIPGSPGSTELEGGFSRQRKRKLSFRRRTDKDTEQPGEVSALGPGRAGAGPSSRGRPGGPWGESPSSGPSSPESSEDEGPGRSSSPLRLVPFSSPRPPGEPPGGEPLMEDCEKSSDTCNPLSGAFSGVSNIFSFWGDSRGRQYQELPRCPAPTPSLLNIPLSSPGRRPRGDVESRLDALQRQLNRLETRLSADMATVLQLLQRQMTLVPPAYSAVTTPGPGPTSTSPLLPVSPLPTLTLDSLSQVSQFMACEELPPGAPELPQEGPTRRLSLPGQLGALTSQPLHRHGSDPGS
In a further series the test system is PER-2. As to the kind of experiment: β-Lactamase hydrolysis, PER-2. In kind it is biochemical. Conditions: PER-2, 200 nM enzyme, 100 μM 1.
A further series concerns Caco-2. Description: Caco-2 permeability. The format is in vitro ADME. Background: Caco-2 cells form a polarised layer with tight junctions and transporters.
In a further series the test system is Gram-negative isolates. As to the kind of experiment: Abbreviated MIC panel of Gram-negative isolates. The format is cell-based. The method in brief:
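Broth microdilution MIC using iron-depleted cation-adjusted Mueller–Hinton broth, except where noted otherwise. The inoculum was lowered to 6 × 10^4 CFU/mL.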

Series [4] concerns P. aeruginosa (197 clinical isolates). The settings on record: comparator MICs from the original studies; cited from earlier work.
The subject of series [5] is K. pneumoniae (100 clinical isolates). Conditions: comparator MICs from the original studies; cited from earlier work.
For series [6] the following is noted: IV bags, in 24 h after reconstitution; known, ref not given; cited from earlier work.

Turning to `CC(C)(O/N=C(\C(=O)N[C@H]1CN2CC(C(=O)NCCN3C(=O)c4cc(O)c(O)cc4C3=O)=C(C(=O)O)N2C1=O)c1csc(N)n1)C(=O)O` [Compound 1, (S,Z)-6-(2-(2-Aminothiazol-4-yl)-2-(((2-carboxypropan-2-yl)oxy)imino)acetamido)-2-((2-(5,6-dihydroxy-1,3-dioxoisoindolin-2-yl)ethyl)carbamoyl)-5-oxo-6,7-dihydro-1H,5H-pyrazolo[1,2-a]pyrazole-3-carboxylic Acid], the clearance at 2 h in [1] amounted to 0.84 L/h/kg. For the same compound, in [1], the concentration at 2 h is above 1 µg/mL. The “hydrolysis by β-lactamase” value on OXA-24, on OXA-23, at PDC-3, on KPC-2 and with PER-2 was “hydrolysis was not detected” throughout. Moreover, in series [2], the toxicity result is reported as “not found”. In addition, the ion channel binding entry in series [3] was “does not bind”. Moreover, the CYP inhibition result in the series on eight CYP enzymes is given as “does not inhibit”. In addition, the hERG binding entry on hERG is “does not bind”. In the series with Caco-2, the Caco-2 permeability result is recorded as “poor”.

In the case of `CC(C)(O/N=C(\C(=O)N[C@H]1CN2CC(C(=O)NCCc3ccccc3)=C(C(=O)O)N2C1=O)c1csc(N)n1)C(=O)O` [Compound 2, (S,Z)-6-(2-(2-Aminothiazol-4-yl)-2-(((2-carboxypropan-2-yl)oxy)imino)acetamido)-5-oxo-2-(phenethylcarbamoyl)-6,7-dihydro-1H,5H-pyrazolo[1,2-a]pyrazole-3-carboxylic Acid], in the series on Gram-negative isolates, the minimal inhibitory concentration (MIC) is above 64 mg/L.

As for `CC(C)(O/N=C(\C(=O)N[C@@H]1C(=O)N2C(C(=O)[O-])=C(C[n+]3ccccc3)CS[C@H]12)c1csc(N)n1)C(=O)O` [ceftazidime (4), ceftazidime], the MIC90 in [4] is above 16 mg/L. In series [5], the MIC50 is above 64 mg/L and the MIC90 was above 64 mg/L.

For the compound `C[C@@H](O)[C@H]1C(=O)N2C(C(=O)O)=C(S[C@@H]3CN[C@H](C(=O)N(C)C)C3)[C@H](C)[C@H]12` [meropenem (6), meropenem], the MIC90 in [4] is above 8 mg/L; in series [5], above 64 mg/L. Besides, the degradation after reconstitution in series [6] was above 30%.

A word on the clearance: it is a measure of how efficiently the substance is removed, as volume per time. As a reminder, the MIC is the least concentration at which growth counts as inhibited. Read a high MIC as a need for much substance. As a reminder, the MIC90 is an inhibitory concentration at the 90% level, which refers to growth in some studies and to a panel of isolates in others. For orientation: MIC50 means the lowest concentration that inhibits either 50% of growth or 50% of the strains tested, depending on the study.
